Measurements as given in ChEMBL document CHEMBL1121619, “Demethyl analogues of psychoactive methoxyphenalkylamines: synthesis and serotonin receptor affinities” (J Med Chem, 1980).

Assays:
[1] = target: T1, 5-hydroxytryptamine receptor 2B (Rattus norvegicus, UniProt P30994); test: Antagonistic activity against 5-hydroxytryptamine 2B receptor obtained from rat stomach fundus preparation; format: functional, tissue-based; conditions: read-out: pA2 (converted)
[2] = target: T1, 5-hydroxytryptamine receptor 2B; test: Antagonistic against 5-hydroxytryptamine 2B receptor; format: functional; conditions: read-out: pA2 (converted)
[3] = test system: Rattus norvegicus; test: Compound was tested for its activity for maximal correct- drug lever responding at doses 5 mg/Kg in rat; Range 0-8%; format: functional
How it was run: (§1)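 Rats were trained in a two-lever drug discrimination procedure to tell 5-methoxy-N,N-dimethyltryptamine hydrogen oxalate (1.5 mg/kg) from saline. Each challenge dose was given to three to six rats, and the percentage of drug-lever responding was recorded.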

[4] = test system: Rattus norvegicus; test: Compound was tested for its activity for maximal correct- drug lever responding at doses 2 mg/Kg in rat; Range 0-8%; format: functional; how it was run: as §1
[5] = test system: Rattus norvegicus; test: Compound was tested for its activity for maximal correct- drug lever responding at doses 3 mg/Kg in rat; Range 0-8%; format: functional; how it was run: as §1
[6] = target: Serotonin (5-HT) receptor; test: (§2) Antagonistic activity of corresponding methoxy compound against serotonin 5-HT receptor; format: functional
[7] = target: T1, 5-hydroxytryptamine receptor 2B; test: as §2; format: functional; conditions: read-out: pA2 (converted)

T1 sequence (P30994 whole entry): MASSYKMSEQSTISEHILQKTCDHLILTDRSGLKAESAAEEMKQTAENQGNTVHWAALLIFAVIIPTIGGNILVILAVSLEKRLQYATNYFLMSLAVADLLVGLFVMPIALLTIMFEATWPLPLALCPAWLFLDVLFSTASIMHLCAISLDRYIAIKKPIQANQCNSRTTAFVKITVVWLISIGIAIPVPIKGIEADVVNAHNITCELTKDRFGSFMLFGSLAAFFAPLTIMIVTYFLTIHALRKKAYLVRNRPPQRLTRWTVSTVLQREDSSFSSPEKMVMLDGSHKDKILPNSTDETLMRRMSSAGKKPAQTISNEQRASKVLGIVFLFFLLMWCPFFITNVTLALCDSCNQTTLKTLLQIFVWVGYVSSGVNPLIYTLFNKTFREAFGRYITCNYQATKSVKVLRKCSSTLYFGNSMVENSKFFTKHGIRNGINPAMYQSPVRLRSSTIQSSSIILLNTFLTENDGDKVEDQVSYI

In the case of `COc1ccc(O)c(CC(C)N)c1` (centres undefined), the Kb [1] is reported as 100 nM and the Kb [2] is reported as 148 nM.
`COc1cc(CC(C)N)ccc1O` (stereo not drawn) [3-O-METHYL-ALPHA-METHYLDOPAMINE] gave a Kb [1] of 6460 nM and a Kb [2] of 3550 nM.
`COc1ccc(CC(C)N)c(O)c1` (centres undefined) showed a Kb [2] of 2510 nM.
For `COc1cc(C)c(O)cc1CC(C)N` (centres undefined), the Activity [3] was 0%, the Activity [4] was 0% and the Kb [1] was 12.3 nM. It also gave a Kb [2] of 75.9 nM and an Activity [5] of 0%.
`COc1cc(CC(C)N)c(O)cc1C` (centres undefined) showed a Kb [1] of 36.3 nM and a Kb [2] of 75.9 nM.
Compound `NCCc1ccccc1O` has a pA2 [6] of 5.52.
With `COc1ccc(O)c(CC(C)N(C)C)c1` (centres undefined) the Kb [1] was 166 nM and the Kb [2] was 316 nM.
For `COc1ccc(O)c(CCN(C)C)c1`, the Kb [1] was 145 nM and the Kb [2] was 302 nM.
`COc1ccc(OCc2ccccc2)c(CCN(C)C)c1` showed a Kb [1] of 3630 nM and a Kb [2] of 302 nM.
Compound `NCCc1ccc(O)cc1` [TYRAMINE] has a Kb [7] of 7940 nM.
For `COc1ccc(CC(C)N)cc1O` (centres undefined), the Kb [1] was 135 nM and the Kb [2] was 3550 nM.
In the case of `COc1ccc(O)c(CCN)c1`, the Kb [1] is reported as 79.4 nM and the Kb [2] is reported as 141 nM.
